Data published in publication PMC6008213 (Biochemistry, 2018).
Residue numbers refer to the chain shown, from its start.

Tests used:
human TG2 [1] = target: T1, human TG2 (Homo sapiens, UniProt P21980); test: TG2 deamidation activity assay; assay type: biochemical; settings: for kinh/Ki (bimolecular rate constant for TG2 oxidation): deamidation activity assay, 50 mM Tris, 1 mM EDTA, TG2 10 μM
T1 sequence (P21980 1-687): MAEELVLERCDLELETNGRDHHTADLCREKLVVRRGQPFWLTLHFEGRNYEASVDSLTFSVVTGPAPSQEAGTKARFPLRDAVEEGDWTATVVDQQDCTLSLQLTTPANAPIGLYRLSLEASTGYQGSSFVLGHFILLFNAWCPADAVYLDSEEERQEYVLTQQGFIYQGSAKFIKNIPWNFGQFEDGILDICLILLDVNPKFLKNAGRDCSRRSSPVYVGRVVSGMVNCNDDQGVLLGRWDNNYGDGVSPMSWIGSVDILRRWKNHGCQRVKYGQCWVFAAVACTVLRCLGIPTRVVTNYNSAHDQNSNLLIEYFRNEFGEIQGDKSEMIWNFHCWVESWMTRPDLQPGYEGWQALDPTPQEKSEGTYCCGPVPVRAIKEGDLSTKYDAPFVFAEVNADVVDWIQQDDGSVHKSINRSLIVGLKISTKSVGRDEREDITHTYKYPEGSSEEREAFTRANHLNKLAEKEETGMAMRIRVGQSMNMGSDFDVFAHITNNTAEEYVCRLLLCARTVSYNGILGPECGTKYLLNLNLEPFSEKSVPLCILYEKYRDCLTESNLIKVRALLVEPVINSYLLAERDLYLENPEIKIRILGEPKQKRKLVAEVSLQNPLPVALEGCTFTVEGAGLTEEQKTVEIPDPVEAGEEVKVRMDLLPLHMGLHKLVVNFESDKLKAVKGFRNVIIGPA
Procedure, shortened: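 Human TG2 was expressed in and purified from E. coli and held at 10 μM in 50 mM Tris, 1 mM EDTA, pH 7.6, 22 °C, with disulfide oxidant. Aliquots taken at 2.5–120 min were diluted 10-fold into assay buffer. Deamidation activity was read relative to oxidant-free enzyme, in three technical replicates. Single-exponential fits gave k′. kinh/Ki came from the slope of k′ versus [I0], and Ki from fitting k′ versus [I0].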

human TG2 [2] = target: T1, human TG2; test: TG2 transamidation activity assay; assay type: biochemical
Procedure, shortened: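 Transamidation was measured with TG2 immobilized on fibronectin, in 50 mM Tris, 1 mM EDTA, pH 7.6, 22 °C. After timed exposure to oxidant, activity was read relative to untreated enzyme. Single-exponential fits gave k′. Ki and kinh/Ki came from the dependence of k′ on inhibitor concentration.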

[3] = target: T2, C230S mutant of human TG2 (Homo sapiens, UniProt P21980, C230S); test: Deamidation activity of the C230S mutant of TG2 after cystamine treatment; assay type: biochemical; settings: 10-fold molar excess of cystamine, 30 min; pH 7.6, 22 °C
T2 sequence (P21980 1-687 C230S): T1 sequence (P21980 1-687) with C230S

TG2 = settings: reported value; cited from earlier work

SMILES | kinh/Ki (bimolecular rate constant for TG2 oxidation) (human TG2 [1]; pH 7.6, 22 °C) [M⁻¹ s⁻¹] | Ki (human TG2 [2]) [µM] | kinh/Ki (bimolecular rate constant for TG2 oxidation) (human TG2 [2]; transamidation activity assay, 50 mM Tris, 1 mM EDTA, pH 7.6, 22 °C (disulfiram: TG2 50 nM, disulfiram 10 μM, 2.5% DMSO)) [M⁻¹ s⁻¹] | retained deamidation activity of C230S mutant [3] [%] | Ki (human TG2 [1]) [µM] | inactivation of WT TG2 (deamidation activity) (human TG2 [1]; 10-fold molar excess of cystamine, 30 min, pH 7.6, 22 °C) | kinh/Ki (TG2) [M⁻¹ s⁻¹]
N[C@@H](CSSC[C@H](N)C(=O)O)C(=O)O [cystine] | 4.83 |  |  |  |  |  | 
NCCSSCCN [cystamine] | 20 | > 100 | 28.3 | > 85 | > 600 | completely inactivated | 
O=C(NC[C@@H]1CC(Br)=NO1)[C@@H]1CCCN1C(=O)OCc1cnc2ccccc2c1 [ERW1041E] |  |  |  |  |  |  | 267
